# Test results published in ChEMBL document CHEMBL4219175, “Synthesis and biological evaluation of aminothiazoles against Histoplasma capsulatum and Cryptococcus neoformans” (Bioorg Med Chem, 2018).
# Experiments:
# Histoplasma capsulatum [1] = test: Antifungal activity against Histoplasma capsulatum G217B ATCC 26032 at pH 7 measured over 5 days; format: functional, organism-based; conditions: G217B ATCC 26032, 120 h
# How it was run: (§1)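 Yeasts pre-grown in HMM (37 °C, 5% CO2) to exponential phase, counted by hemacytometer, diluted into RPMI buffered with 25 mM HEPES (pH 7.0) or 25 mM MOPS (pH 5.0) at 5 x 10^5 per well; two-fold dilutions 40 to 0.078 µM, 37 °C, agitated twice daily. A595 read over 5 days, normalized to DMSO controls; 4-day data fitted by 4-parameter regression for IC50; MIC = ≤10% growth.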
# Cryptococcus neoformans [2] = test: Antifungal activity against wild type fluconazole-sensitive Cryptococcus neoformans serotype A H99 at pH 7 measured over 4 days; format: functional, organism-based; conditions: var grubii H99 , 96 h
# How it was run: (§2)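 YPD-grown exponential-phase yeasts, hemacytometer-counted, diluted into RPMI buffered to pH 7.0 with 25 mM HEPES (or pH 5.0 with […] for pH comparison) at 2 x 10^3 per well; two-fold series 40 to 0.078 µM, 37 °C, agitated twice daily. A595 followed over 4 days versus DMSO controls; day-3 turbidity fitted by 4-parameter regression for IC50; MIC = growth ≤10% of untreated.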
# P388D1 = test: Cytotoxicity against mouse P388D1 cells assessed as reduction in cell viability after 72 hrs by resazurin-based fluorescence assay; conditions: P388D1, 72 h
# How it was run: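 P388D1 cells in Ham's F-12 + 10% FBS + 2 mM L-glutamine seeded at 5 x 10^3 per well, adhered overnight, exposed to compounds 80 to 0.3 µM for 72 h. Viability read as resorufin fluorescence (530/590 nm) after 0.1 mM resazurin, pre-saturation time points, versus untreated cells; three biological replicates; IC50 by non-linear regression.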
# [3] = Therapeutic index, ratio of IC50 for mouse P388D1 cells to IC50 for Histoplasma capsulatum G217B ATCC 26032; format: toxicity; conditions: read-out: Ratio IC50
# How it was run: (§3)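 Ratio of P388D1 IC50 (72 h resazurin viability, 80 to 0.3 µM) to yeast IC50 from RPMI/HEPES pH 7.0 broth dilution with A595 turbidity and 4-parameter regression.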
# [4] = Therapeutic index, ratio of IC50 for mouse P388D1 cells to IC50 for wild type Cryptococcus neoformans serotype A H99; format: toxicity; conditions: read-out: Ratio IC50; how it was run: as §3
# Cryptococcus neoformans [5] = test: Antifungal activity against wild-type fluconazole-sensitive Cryptococcus neoformans serotype D B3501 measured over 4 days; format: functional, organism-based; conditions: B3501, 96 h; how it was run: as §2
# Cryptococcus neoformans [6] = test: Antifungal activity against fluconazole-resistant Cryptococcus neoformans serotype A TES9 harboring erg11 mutant measured over 4 days; format: functional, organism-based; conditions: TES9, 96 h; how it was run: as §2
# Cryptococcus neoformans [7] = test: Antifungal activity against fluconazole-resistant Cryptococcus neoformans serotype A MRL862 harboring erg11 mutant measured over 4 days; format: functional, organism-based; conditions: MRL862, 96 h; how it was run: as §2
# Histoplasma capsulatum [8] = test: Antifungal activity against RFP expressing Histoplasma capsulatum infected in LacZ-expressing mouse P388D1 cells incubated for 6 days measured daily by fluorescence assay; format: functional, organism-based; conditions: for MIC: 144 h; for IC50: P388D1, 144 h
# How it was run: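 LacZ-expressing P388D1 macrophages (3x10^4 per well, adhered 3 h) infected with RFP Histoplasma yeasts at MOI 1:2 for 3 h, medium replaced with F-12 + 10% serum, overnight at 37 °C, then compound gradient added for 6 days. RFP fluorescence (530/590 nm) read daily; day-4 values relative to untreated infected cells fitted by non-linear regression; triplicate.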
# [9] = Aqueous solubility of the compound at pH 5; format: physicochemical; conditions: aqueous medium
# [10] = Aqueous solubility of the compound at pH 7; format: physicochemical; conditions: aqueous medium
# [11] = Ratio of aqueous solubility at pH 5 to aqueous solubility at pH 7; format: physicochemical; conditions: buffer
# Histoplasma capsulatum [12] = test: Antifungal activity against Histoplasma capsulatum G217B ATCC 26032 at pH 5 measured over 5 days; format: functional, organism-based; conditions: G217B ATCC 26032, 120 h; how it was run: as §1
# Cryptococcus neoformans [13] = test: Antifungal activity against wild type fluconazole-sensitive Cryptococcus neoformans serotype A H99 at pH 5 measured over 4 days; format: functional, organism-based; conditions: var grubii H99 , 96 h; how it was run: as §2
Structure (SMILES),IC50 (Histoplasma capsulatum [1]),MIC90 (Histoplasma capsulatum [1]),IC50 (Cryptococcus neoformans [2]),MIC90 (Cryptococcus neoformans [2]),IC50 (P388D1),selectivity ratio [3],further results
O=C(CCC1CCCCC1)Nc1ncc(C(=O)c2cccc3ccccc23)s1,640 nM,1.25 µM,> 20 µM,> 40 µM,> 40 µM,> 63,–
O=C(Nc1ncc(Cc2cc3sccc3s2)s1)C1CCCCC1,> 20000 nM,> 40 µM,> 20 µM,> 40 µM,–,–,–
O=C(CCC1CCCCC1)Nc1ncc(Cc2csc3ccccc23)s1,270 nM,0.63 µM,> 20 µM,> 40 µM,16.9 µM,63,–
O=C(CCC1CCCCC1)Nc1ncc(Cc2cccc3ccccc23)s1,600 nM,1.25 µM,> 20 µM,> 40 µM,27.6 µM,46,–
O=C(CCC1CCCCC1)Nc1ncc(Cc2cccc3sccc23)s1,200 nM,0.31 µM,> 20 µM,> 40 µM,> 40 µM,> 200,–
O=C(CCC1CCCCC1)Nc1ncc(CC2CCCC2)s1,> 20000 nM,> 40 µM,> 20 µM,> 40 µM,–,–,–
O=C(CCC1CCCCC1)Nc1ncc(Cc2cccc3nsnc23)s1,> 20000 nM,> 40 µM,> 20 µM,> 40 µM,–,–,–
O=C(Nc1ncc(Cc2cccc3sccc23)s1)C1CCCCC1,200 nM,0.31 µM,0.21 to 0.37 µM,0.63 to 1.25 µM,> 40 µM,> 200,selectivity ratio [4]: > 108; IC50 (Cryptococcus neoformans [5]): 160 nM; MIC90 (Cryptococcus neoformans [5]): 0.63 µM; IC50 (Cryptococcus neoformans [6]): 190 nM; MIC90 (Cryptococcus neoformans [6]): 0.31 µM; IC50 (Cryptococcus neoformans [7]): 130 nM; MIC90 (Cryptococcus neoformans [7]): 0.31 µM; MIC (Histoplasma capsulatum [8]): 2.5 µM; IC50 (Histoplasma capsulatum [8]): 1210 nM
O=C(Nc1ncc(Cc2ccncc2)s1)C1CCCCC1,> 20000 nM,–,> 20 µM,–,–,–,solubility [9]: 1190 µg/mL; solubility [10]: 350 µg/mL; Ratio [11]: 3.4; IC50 (Histoplasma capsulatum [12]): > 20 µM; MIC90 (Histoplasma capsulatum [12]): > 40 µM; IC50 (Cryptococcus neoformans [13]): > 20 µM; MIC90 (Cryptococcus neoformans [13]): > 40 µM
O=C(Nc1ncc(Cc2csc3ccccc23)s1)C1CCCCC1,> 20000 nM,> 40 µM,> 20 µM,> 40 µM,–,–,–
O=C(Nc1ncc(Cc2cccc3ccsc23)s1)C1CCCCC1,200 nM,0.31 µM,0.34 µM,0.63 µM,> 40 µM,> 200,selectivity ratio [4]: > 118; IC50 (Cryptococcus neoformans [5]): 270 nM; MIC90 (Cryptococcus neoformans [5]): 0.63 µM; IC50 (Cryptococcus neoformans [6]): 230 nM; MIC90 (Cryptococcus neoformans [6]): 0.63 µM; IC50 (Cryptococcus neoformans [7]): 200 nM; MIC90 (Cryptococcus neoformans [7]): 0.63 µM; MIC (Histoplasma capsulatum [8]): 2.5 µM; IC50 (Histoplasma capsulatum [8]): 1380 nM
CCc1cnc(NC(=O)C2CCCCC2)s1,> 20000 nM,> 40 µM,> 20 µM,> 40 µM,–,–,–
O=C(Nc1ncc(Cc2ccccc2)s1)C1CCCCC1,1060 nM,2.5 µM,1.36 µM,2.5 µM,> 40 µM,> 38,selectivity ratio [4]: > 29
O=C(Nc1ncc(Cc2cccc3c2CCCC3)s1)C1CCCCC1,> 20000 nM,> 40 µM,> 20 µM,> 40 µM,–,–,–
O=C(Nc1ncc(Cc2cccc3c2CCC3)s1)C1CCCCC1,250 nM,0.63 µM,0.41 µM,1.25 µM,> 40 µM,> 160,selectivity ratio [4]: > 98; IC50 (Cryptococcus neoformans [5]): 420 nM; MIC90 (Cryptococcus neoformans [5]): 1.25 µM; IC50 (Cryptococcus neoformans [6]): 450 nM; MIC90 (Cryptococcus neoformans [6]): 1.25 µM; IC50 (Cryptococcus neoformans [7]): 370 nM; MIC90 (Cryptococcus neoformans [7]): 1.25 µM
